Measurements published in ChEMBL document CHEMBL3102807, “Angustifonines A and B, cytotoxic bisindole alkaloids from Bousigonia angustifolia” (J Nat Prod, 2014).

Assays:
Type in all cases: functional, cell-based
SW480 = assay: Cytotoxicity against human SW480 cells after 48 hrs by MTT assay; conditions: SW480, 48 h
Procedure, shortened: (§1)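 Cells kept in RPMI-1640 or DMEM with 10% FBS, 37 °C, 5% CO2; adherent cells allowed to attach 12 h in 96-well plates. Exposed in triplicate to 0.0625, 0.32, 1.6, 8 and 40 μM for 48 h, cisplatin and paclitaxel as positive controls. MTT (100 μg/well) added for 4 h at 37 °C, lysis in 20% SDS/50% DMF, OD at 595 nm; IC50 by Reed–Muench method.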

MCF7 = assay: Cytotoxicity against human MCF7 cells after 48 hrs by MTT assay; conditions: MCF7, 48 h; procedure, shortened: as §1
A549 = assay: Cytotoxicity against human A549 cells after 48 hrs by MTT assay; conditions: A549, 48 h; procedure, shortened: as §1
SMMC-7721 = assay: Cytotoxicity against human SMMC7721 cells after 48 hrs by MTT assay; conditions: SMMC-7721, 48 h; procedure, shortened: as §1
HL-60 = assay: Cytotoxicity against human HL60 cells after 48 hrs by MTT assay; conditions: HL-60, 48 h; procedure, shortened: as §1

Row | SMILES | IC50 (SW480) | IC50 (MCF7) | IC50 (A549) | IC50 (SMMC-7721) | IC50 (HL-60)
1 | CC[C@]12C=CCN3Cc4c(n(c5ccccc5c4=O)[C@@H](c4cc5c(cc4OC)NC4=C(C(=O)OC)C[C@]6([C@@H](C)O)C=CCN7CC[C@@]45[C@@H]76)C1)[C@@H]32 | 13.9 µM | 12.1 µM | 16.2 µM | 15.3 µM | 9.6 µM
2 | CC[C@]12C=CCN3Cc4c(n(c5ccccc5c4=O)[C@@H](c4cc5c(cc4OC)NC4=C(C(=O)OC)C[C@]6(CC)C=CCN7CC[C@@]45[C@@H]76)C1)[C@@H]32 | 2.71 µM | 3.61 µM | 7.23 µM | 10.6 µM | 3.03 µM
3 | CC(=O)O[C@H]1C(=O)[C@@]2(C)[C@H]([C@H](OC(=O)c3ccccc3)[C@]3(O)C[C@H](OC(=O)[C@H](O)[C@@H](NC(=O)c4ccccc4)c4ccccc4)C(C)=C1C3(C)C)[C@]1(OC(C)=O)CO[C@@H]1C[C@@H]2O [PACLITAXEL] | < 0.008 µM | < 0.008 µM | < 0.008 µM | < 0.008 µM | < 0.008 µM
